Diaph act CS: compounds boosting diaphorase resazurin reduction – biochemical, uHTS, resorufin fluorescence, counter-screen for diaphorase-coupled primary assays, primary screen; Diaphorase/resazurin coupled assay, 16 min; hits give high values; 1 = vehicle wells, 0 = NADH-free wells; activation factor at 20 µM; hit rate 0.005% among 190,000; AID 1229, 2008;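 active means diaphorase activity raised at least twofold by the compound at 20 µM; inactive means activation factor below 2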
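Test system: Clostridium kluyveri diaphorase, purified enzyme. Buffer or medium: 50 mM HEPES pH 7.4 buffer plus MgCl2 and Tween 20. Also added: 0.114 mM NADH and 0.1 mM resazurin, final amounts. Dosing: compound 20 µM once, DMSO 1%. Schedule: 16 min enzyme reaction, ambient temperature. Detection: fluorescence of resorufin, 544 nm excitation, 590 nm emission.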
WT yeast gro inh: growth inhibition of WT strain, primary screen, mitochondrial fusion inhibitor project, WT and mutant strains, chemical genetic; inhibition, % at 10 µM; mitochondrial fusion phenotypic screen; hit rate 2.1% among 190,000; in the data active means inhibition above about 58%; tested in S. cerevisiae
PMI activator: activators of human PMI, primary screen, biochemical, fluorescence intensity, near-Km mannose 6-phosphate. purified human PMI, coupled resazurin fluorescence, 20 min; hits give high values; 1 = vehicle control, 0 substrate-free wells. activation factor at 20 µM. hit rate 0.005% among 190,000. Mannose-6-phosphate isomerase (Homo sapiens), P34949;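 active means activation factor of 2 or more at 20 µM, relative to plate controls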
Target sequence (P34949 whole entry, looked up): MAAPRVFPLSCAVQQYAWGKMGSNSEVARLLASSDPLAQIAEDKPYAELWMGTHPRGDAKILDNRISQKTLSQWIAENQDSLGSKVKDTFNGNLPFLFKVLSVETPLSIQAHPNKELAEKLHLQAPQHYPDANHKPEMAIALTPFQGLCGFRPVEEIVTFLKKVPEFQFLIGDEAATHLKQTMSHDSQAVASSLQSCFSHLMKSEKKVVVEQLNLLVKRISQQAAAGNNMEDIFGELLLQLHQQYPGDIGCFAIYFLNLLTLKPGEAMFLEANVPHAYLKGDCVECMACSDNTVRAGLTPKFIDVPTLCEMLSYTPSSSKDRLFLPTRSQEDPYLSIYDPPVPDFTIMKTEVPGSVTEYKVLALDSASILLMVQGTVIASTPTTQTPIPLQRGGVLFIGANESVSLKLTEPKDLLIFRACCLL
PMI act hi M6P: human PMI activators, high substrate, primary screen, biochemical, fluorescence intensity, near-saturating mannose 6-phosphate; coupled PMI enzyme assay, resazurin fluorescence, 20 min; hits give high values; 1 = untreated enzyme, 0 = substrate-free blank; activation factor at 20 µM; Mannose-6-phosphate isomerase (Homo sapiens), P34949; hit rate 0.34% among 190,000; AID 1216, 2008;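 active means activation factor of 2 or more at 20 µM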
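Material: human phosphomannose isomerase with PGI, G6PDH, diaphorase coupling enzymes / Reagent: Man-6-P substrate 1.0 mM / Dosing: single compound dose of 20 µM, 1% DMSO final / Incubation: enzyme reaction with compound 20 min at room temperature / Signal: resorufin fluorescence (Ex 544/Em 590 nm) from resazurin via diaphorase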
L major viab: Leishmania major promastigote growth inhibition, primary screen. Leishmania major promastigotes, resazurin fluorescence viability. inhibition, % at 10 µM. hit rate 9% among 200,000; in the data active means inhibition above about 50%;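 further: promastigotes grown with compound for 44 hours at 28 °C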
The depositor's hits bear a star; . = no result shown. This is a sample that favours compounds with a hit; in the whole collection about 10% have one here.

SMILES	Diaph act CS	WT yeast gro inh	PMI activator	PMI act hi M6P	L major viab
CCCCN(C)C1CCN(C(=S)Nc2ccc(OCC)cc2)CC1	0.9	11.2	1	1	82.4*
O=[N+]([O-])c1ccc(C[n+]2cccc3ccc4cccnc4c32)cc1	1.1	59.0*	1.1	1.2	17.0
CCc1ccccc1NC(=S)N(CCCN1CCOCC1)Cc1cccs1	0.9	0.8	1	1	7.0
O=C(O)COc1ccccc1C(Nc1ccccn1)c1cc(Cl)c2cccnc2c1O (stereo not given)	0.5	-13.7	0.9	0.9	7.4
COCCN(C(=S)Nc1ccc(C)cc1)C(C)c1cccnc1 (stereo not given)	1.1	-5.3	1	1	80.5*
CC1CC1C(=O)OCC(=O)NCc1ccc(Cl)cc1Cl (stereo not given)	0.9	82.5*	1	1.1	-23.5
O=C(NNS(=O)(=O)c1ccc2ccccc2c1)C1CCN(Cc2ccccc2)CC1	0.9	3.7	1	1	42.2
COc1ccccc1N1CCN(c2nc(C)nc3c2oc2ccccc23)CC1	1	74.6*	1.1	1.1	29.1
CCN1CCN(c2cc(C)c3cc(NC(=S)N4CCN(c5ccccc5F)CC4)ccc3n2)CC1	1	35.9	1	1	99.1*
O=C(NCc1ccc2c(c1)OCO2)c1ccc(CSCc2ccc(Cl)cc2)o1	0.8	59.1*	0.9	0.9	50.5*
Cc1nn(C)c(C(=O)NCc2ccc(Cl)cc2)c1Cl	0.9	-9.6	1	1	-2.8
CN(C)CCCC(=O)c1ccc2c(c1)OCO2	0.9	-6.0	1	1	7.9
Cc1cccc(NC(=S)N2CCC(N(C)CC3CCCO3)CC2)c1 (stereo not given)	0.9	11.3	1	1	85.5*
Cc1c(-c2cccs2)[n+](=O)c2c(n1[O-])CCCCC2	0.8	58.0*	1	1	-2.3
Cc1ccc(O)c(C(=O)CC(=O)c2cccc(F)c2)c1	1	66.0	1.1	1.1	60.0*
CN1CCN(c2ccccc2NC(=O)c2sc3ccccc3c2Cl)CC1	0.5	10.2	0.7	0.4	13.8
COc1ccc(CNCCC2(Cc3ccccc3)CC(C)N(C)CC2C)cc1OC (stereo not given)	1	3.1	1	0.9	20.2
CCOC(=O)C1=CN(C)C=C(C(=O)OCC)C1c1ccsc1	1	19.0	1	1	4.0
Cc1cccc(-n2ncc3c(N4CCCc5ccccc54)ncnc32)c1	0.8	71.0*	0.9	1	3.9
N#CC1=C(N)NC(SCc2ccccc2)=C(C#N)C12CCCC2	0.8	12.1	0.9	0.9	26.1
COC(=O)c1ccc(NCCC(=O)O)cc1	1	-7.0	1	1.1	-6.5
COc1ccc(CN2C(=O)c3ccccc3C2C(=O)NC2CCCCCC2)c(OC)c1 (stereo not given)	0.9	-0.6	0.9	1	18.0
COc1cc2c(C(=O)N3CCN(c4cccc(Cl)c4)CC3)cn(CC(C)C)c(=O)c2cc1OC	0.9	10.3	0.9	0.9	58.0*
CCn1c(SCC(=O)NCc2ccco2)nnc1-c1c[nH]c2ccccc12	0.9	-0.9	0.9	0.9	1.6
COc1ccc(C(=O)C2CCCN(C/C=C/c3ccccc3OC)C2)c(OC)c1 (stereo not given)	0.9	23.7	1	1	50.1*
SMILES	Diaph act CS	WT yeast gro inh	PMI activator	PMI act hi M6P	L major viab
O=C(NCc1cccnc1)/C(=C\c1ccc(-c2ccc(Br)cc2)o1)S(=O)(=O)c1ccccc1	0.9	41.9	0.9	1	100.4*
COc1cccc(CN2CCN(C3CCN(c4ccccc4F)CC3)CC2CCO)c1 (stereo not given)	1	-18.4	1	1	94.8*
Cc1cccc(N(CC(=O)NCCSc2ccccn2)S(=O)(=O)c2ccccc2)c1	0.8	9.5	0.9	1	57.1*
O=S(=O)(Nc1cc(Sc2ncn[nH]2)c(O)c2ccccc12)c1ccccc1	0.8	23.6	0	0.1	99.1*
Cc1c(Cl)ccc2c(C(=O)NC(C)c3ccncc3)cc(-c3ccncc3)nc12 (stereo not given)	1	35.3	1	1	39.5
CCC(CC)C(=O)Nc1ccc(C(=O)Nc2cc(C)on2)cc1	0.9	-1.6	1.1	1.1	-4.5
CC(C)CC(=O)Nc1ccccc1N1CCOCC1	1.2	5.7	1.2	1.2	-4.2
CC(=O)c1c(C)[nH]c(C(=O)N(C)C(c2ccccc2)c2ccccc2)c1C	0.8	17.3	0.9	0.9	24.4
O=C(Cc1ccccc1)NN1C(=O)C2C(C1=O)C1C=CC2C12CC2 (stereo not given)	1	-12.1	0.9	1	32.6
CC(=O)c1ccc(NC(=S)NC(C)CCc2ccccc2)cc1 (stereo not given)	0.7	34.8	0.9	1	8.0
CCN(CC)CCOC(=O)c1ccc(NC(=O)C2(c3ccccc3)CCCC2)cc1	1	-1.8	1.2	1.1	69.5*
CO/N=C(/C)CCS(=O)(=O)c1ccccc1	1	-5.2	1	0.9	-5.6
CCN(CC)S(=O)(=O)c1ccc(N2CCOCC2)c(NC(=O)Cc2cccc3ccccc23)c1	0.9	5.9	1	1	94.7*
NNc1nc2ccc(F)cc2s1	0.9	64.7*	0.9	0.9	96.4*
CCOC(=O)Cn1nnnc1CN(Cc1ccccc1)Cc1cc2cc(CC)ccc2[nH]c1=O	0.7	0.0	1	0.9	35.2
Clc1nc2ccccc2cc1/C=N/Nc1nc2ccccc2[nH]1	1.1	37.4	1	1.1	21.5
COc1ccc(C(C(=O)NCCC(C)C)N(CCN2CCOCC2)C(=O)Cn2nnc3ccccc32)c(OC)c1 (stereo not given)	1.1	-16.1	1	1	-1.8
CCN1C(=O)c2cccc3c(S(=O)(=O)NCc4ccccn4)ccc1c23	1	0.6	1	1	65.2*
Cc1[nH]n(-c2ccccc2)c(=O)c1C(C[N+](=O)[O-])c1ccc(F)cc1 (stereo not given)	0.8	6.1	0.9	0.7	60.5*
Cc1ccc(C(=O)N2CCN(S(=O)(=O)c3ccc(C)c([N+](=O)[O-])c3)C2)cc1	0.8	-1.3	1	1	0.0
CN(C)/C=N/c1cc(=O)n(C)c(=O)n1Cc1ccccc1	0.9	-5.4	1.1	1.1	-6.0
COc1ccc(N(CC(=O)NCCC2=CCCCC2)S(=O)(=O)c2ccc(C)cc2)cc1	1	8.9	0.9	0.9	2.1
NC(=S)N/N=C/c1ccc(C(F)(F)F)cc1	0.9	32.7	0.9	0.9	69.5*
COc1ccc(-c2[nH]c(-c3ccc(C)cc3)nc2SCC(=O)NC2CCCC2)cc1	0.9	35.0	0.9	0.9	84.0*
NC(=O)C1CCN(c2cc(Cl)nc(N)n2)CC1	1	1.5	1	1	-1.2
